Source: ChEMBL document CHEMBL3351241, “Metabolic stability optimization and metabolite identification of 2,5-thiophene amide 17β-hydroxysteroid dehydrogenase type 2 inhibitors” (Eur J Med Chem, 2014)

What was measured:
[1] = target: T1, Estrogen receptor (Homo sapiens) (UniProt P03372); assay: Displacement of [3H]E2 from human recombinant ERalpha at 3 nM after 16 to 20 hrs by cell-free assay
T1 sequence (whole entry): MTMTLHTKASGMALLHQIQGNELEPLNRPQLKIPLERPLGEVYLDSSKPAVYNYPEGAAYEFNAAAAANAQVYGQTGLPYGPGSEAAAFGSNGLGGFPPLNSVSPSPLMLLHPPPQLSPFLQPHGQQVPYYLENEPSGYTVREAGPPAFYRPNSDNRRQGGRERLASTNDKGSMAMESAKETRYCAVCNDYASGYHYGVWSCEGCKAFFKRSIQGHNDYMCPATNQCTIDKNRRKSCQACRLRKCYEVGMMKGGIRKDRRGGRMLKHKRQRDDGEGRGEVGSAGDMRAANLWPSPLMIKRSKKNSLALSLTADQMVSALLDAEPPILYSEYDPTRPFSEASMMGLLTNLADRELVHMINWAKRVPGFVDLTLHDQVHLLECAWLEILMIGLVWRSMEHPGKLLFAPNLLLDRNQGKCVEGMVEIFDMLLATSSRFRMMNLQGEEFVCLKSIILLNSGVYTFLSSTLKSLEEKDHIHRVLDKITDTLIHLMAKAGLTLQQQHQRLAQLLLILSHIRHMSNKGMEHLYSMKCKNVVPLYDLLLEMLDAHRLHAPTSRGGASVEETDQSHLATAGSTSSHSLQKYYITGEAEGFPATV
Summary of the method: (§1)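 Recombinant human ERα (1 nM, [3H]-E2 3 nM) or ERβ (4 nM, [3H]-E2 10 nM) incubated with test compound, 5% DMSO final, for 16–20 h at 4 °C. Nonspecific binding set with 100-fold unlabeled E2. Complexes bound to hydroxyapatite, washed three times, counted by liquid scintillation. Compounds tested at 1000-fold the [3H]-E2 level (3 µM ERα, 10 µM ERβ). Below 50% displacement classed RBA <0.1%.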

[2] = Drug metabolism in human liver microsome S9 fraction assessed as didemethylation metabolite formation by LC-MS/MS analysis; format: ADME; conditions: microsomes
[3] = target: Estrogen receptor beta (Homo sapiens) (UniProt Q92731); assay: Displacement of [3H]E2 from human recombinant ERbeta at 10 nM after 16 to 20 hrs by cell-free assay; summary of the method: as §1
Chain of Estrogen receptor beta (Homo sapiens) (Q92731 whole entry): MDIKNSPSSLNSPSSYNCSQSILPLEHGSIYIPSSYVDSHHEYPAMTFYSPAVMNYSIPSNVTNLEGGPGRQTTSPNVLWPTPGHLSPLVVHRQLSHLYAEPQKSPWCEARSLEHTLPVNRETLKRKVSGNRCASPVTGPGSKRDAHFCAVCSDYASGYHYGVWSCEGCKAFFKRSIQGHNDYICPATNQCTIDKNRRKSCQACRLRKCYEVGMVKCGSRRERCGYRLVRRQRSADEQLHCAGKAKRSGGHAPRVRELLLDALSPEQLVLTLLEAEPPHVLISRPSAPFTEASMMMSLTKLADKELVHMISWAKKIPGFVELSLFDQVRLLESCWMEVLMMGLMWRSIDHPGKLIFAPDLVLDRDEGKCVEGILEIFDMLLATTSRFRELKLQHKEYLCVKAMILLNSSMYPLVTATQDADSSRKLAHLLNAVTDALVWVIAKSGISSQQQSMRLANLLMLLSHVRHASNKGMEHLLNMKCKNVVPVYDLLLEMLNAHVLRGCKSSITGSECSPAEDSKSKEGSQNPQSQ

[4] = Half-life in human liver microsome S9 fraction at 3 uM up to 45 mins by LC-MS/MS analysis; format: ADME, microsomes
[5] = target: T2, 17-beta-hydroxysteroid dehydrogenase type 1 (Homo sapiens, UniProt P14061); assay: Displacement of [3H]E1 from human placental cytosolic17beta-HSD1 after 10 mins by cell-free assay
T2 sequence (P14061 whole entry): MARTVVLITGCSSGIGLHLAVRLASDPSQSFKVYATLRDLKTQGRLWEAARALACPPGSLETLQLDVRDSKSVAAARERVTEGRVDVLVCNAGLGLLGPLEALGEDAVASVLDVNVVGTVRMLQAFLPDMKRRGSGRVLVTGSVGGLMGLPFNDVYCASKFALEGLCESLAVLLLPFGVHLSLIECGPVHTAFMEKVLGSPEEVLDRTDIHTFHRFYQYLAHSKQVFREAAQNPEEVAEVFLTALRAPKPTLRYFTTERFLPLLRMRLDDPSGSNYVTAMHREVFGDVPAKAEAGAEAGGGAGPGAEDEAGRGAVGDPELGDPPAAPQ
Summary of the method: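 Cytosolic 17β-HSD1 from human placenta, ammonium sulfate precipitated. Enzyme incubated with NADH 500 µM, test compound and unlabeled plus [3H]-E1 (final 500 nM) for 10 min at 37 °C. Reaction stopped with HgCl2 and extracted with ether. E1/E2 separated by C18 RP HPLC (acetonitrile/water 45:55) with radioflow detection. Activity taken as % conversion. Percent inhibition read at 1 µM.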

Homo sapiens = organism: Homo sapiens; assay: Selectivity factor, ratio of IC50 for human placental cytosolic17beta-HSD1 to IC50 for human placental microsomal 17beta-HSD2
[6] = Half-life in human liver microsome S9 fraction at 1 uM up to 60 mins by LC-MS/MS analysis; format: ADME, microsomes
Summary of the method: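 Sampled at 0, 5, 15 and 60 min and quenched with 2 volumes cold acetonitrile containing internal standard. Remaining parent quantified by LC-MS/MS to give t1/2.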

[7] = target: T3, 17-beta-hydroxysteroid dehydrogenase type 2 (Homo sapiens, UniProt P37059); assay: Displacement of [3H]E2 from human placental microsomal 17beta-HSD2 after 20 mins by cell-free assay
T3 sequence (P37059 whole entry): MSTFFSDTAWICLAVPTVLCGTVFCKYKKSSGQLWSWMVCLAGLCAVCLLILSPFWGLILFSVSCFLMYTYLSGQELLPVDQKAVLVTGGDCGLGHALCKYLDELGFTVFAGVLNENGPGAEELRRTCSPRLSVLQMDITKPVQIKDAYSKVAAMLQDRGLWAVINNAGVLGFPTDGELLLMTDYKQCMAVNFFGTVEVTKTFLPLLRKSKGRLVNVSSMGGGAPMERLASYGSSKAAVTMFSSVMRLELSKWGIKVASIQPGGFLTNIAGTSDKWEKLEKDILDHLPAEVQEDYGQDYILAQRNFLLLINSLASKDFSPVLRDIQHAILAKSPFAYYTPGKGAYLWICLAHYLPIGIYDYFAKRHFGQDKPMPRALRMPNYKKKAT
Summary of the method: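 Microsomal 17β-HSD2 from human placenta, 150,000 g pellet. Started with unlabeled plus [3H]-E2 (final 500 nM), stopped after 20 min with HgCl2, ether-extracted. E1/E2 resolved by radio-HPLC, giving % conversion. Inhibition read at 1 µM.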

[8] = Drug metabolism in human liver microsome S9 fraction treated with N-Methyl-N,5-bis(3-methylphenyl)thiophene-2-carboxamide by LC-MS/MS analysis; format: ADME; conditions: microsomes
[9] = Drug metabolism in human liver microsome S9 fraction assessed as di-hydroxylation metabolite formation by LC-MS/MS analysis; format: ADME; conditions: microsomes
[10] = Drug metabolism in human liver microsome S9 fraction assessed as acid metabolite formation by LC-MS/MS analysis; format: ADME; conditions: microsomes
[11] = Drug metabolism in human liver microsome S9 fraction assessed as demethylation/hydroxylation metabolite formation by LC-MS/MS analysis; format: ADME; conditions: microsomes

Structure (SMILES) | inhibition [1] | inhibition [3] | IC50 [5] | Ratio IC50 (Homo sapiens) | IC50 [7] | further results
Cc1cccc(-c2ccc(C(=O)N(C)c3cccc(C)c3)s2)c1 | 12% | 21% |  |  |  | Drug metabolism [2]: metabolite_notdetected
COc1cccc(N(C)C(=O)c2ccc(-c3cccc(N(C)C)c3)s2)c1 |  |  |  |  |  | half-life at 3 µM [4]: 29 min
Cc1cccc(N(C)C(=O)c2ccc(-c3cccc(CO)c3)s2)c1 |  |  |  |  |  | Drug metabolism [8]: metabolite_notdetected
Cc1ccc(N(C)C(=O)c2ccc(-c3ccc(C)c(C)c3)s2)cc1 | 5% | 4% |  |  |  | 
Cc1cccc(-c2cnc(C(=O)N(C)c3cccc(C)c3)s2)c1 | 9% | 0% | 25300 nM | 51 | 499 nM | half-life at 1 µM [6]: 5 min
COc1cccc(N(C)C(=O)c2ccc(-c3cccc(C)c3)s2)c1 |  |  |  |  |  | Drug metabolism [2]: metabolite_notdetected; Drug metabolism [9]: metabolite_notdetected; Drug metabolism [10]: metabolite_notdetected
Cc1cccc(-c2ccc(C(=O)N(C)c3cccc(C)c3)cc2)c1 | 8% | 11% |  |  |  | 
COc1cccc(-c2ccc(C(=O)N(C)c3cccc(OC)c3)s2)c1 |  |  |  |  |  | Drug metabolism [11]: metabolite_notdetected; Drug metabolism [10]: metabolite_notdetected
COc1cccc(N(C)C(=O)c2ccc(-c3cccc(OC)c3F)s2)c1 |  |  |  |  |  | half-life at 1 µM [6]: 12 min

The next lines start with results.

inhibition [1] | inhibition [3] | IC50 [5] | Ratio IC50 (Homo sapiens) | IC50 [7] | Structure (SMILES) | further results
 |  | 698 nM | 3 | 225 nM | Cc1ccc(-c2ccc(C(=O)N(C)c3ccccc3C)s2)cc1 | half-life at 1 µM [6]: 22 min
16% | 11% | 9410 nM | 29 | 327 nM | Cc1cccc(-c2ccc(C(=O)N(C)c3cccc(Cl)c3)s2)c1 | 
11% | 34% |  |  |  | Cc1ccc(-c2ccc(C(=O)N(C)c3cccc(C)c3)s2)cc1 | 
 |  | 16700 nM | 132 | 127 nM | COc1cc(-c2cccc(C)c2)sc1C(=O)N(C)c1cccc(C)c1 | 
